Experimental data: ChEMBL document CHEMBL3407339, “A novel series of thiazolyl-pyrazoline derivatives: synthesis and evaluation of antifungal activity, cytotoxicity and genotoxicity” (Eur J Med Chem, 2015)
≈ marks a conversion by molar mass, not a printed value.

Key:
[Candida] zeylanoides = Antifungal activity against Candida zeylanoides NRLL Y 1774 after 48 hrs by broth microdilution assay; assay type: functional; conditions: Dujonia zeylanoides, NRLL Y 1774, 48 h
In short: (§1)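 Broth microdilution of DMSO stocks serially diluted in sterile water (4 to 0.0039 mg/mL). Yeasts grown on SDA at 37 °C for 24 h, suspended in double-strength PDB at 10⁵ spores/mL. Incubated at 37 °C for 48 h, then sprayed with 0.5% aqueous TTC. MIC = lowest concentration inhibiting visible growth. Ketoconazole reference.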

Salmonella typhimurium [1] = test: Mutagenicity in Salmonella typhimurium TA100 at 5 mg/ml after 48 hrs by AMES MPF assay in presence of Sprague-Dawley rat liver microsomal S9 fraction relative to baseline; assay type: toxicity, organism-based; conditions: salmonella enterica subsp. enterica serovar typhimurium
In short: (§2)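 Ames MPF fluctuation test with TA98/TA100. Overnight cultures (37 °C, 14–16 h) mixed with exposure medium; ±Aroclor-1254-induced rat liver S9 (final 4.5% v/v). Compounds in DMSO, 0.156–5 mg/mL. 90 min exposure at 37 °C, then indicator medium; 48 wells per concentration, 48 h at 37 °C, in triplicate. Yellow wells counted; fold induction over baseline (mean + 1 SD of zero-dose control).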

Salmonella typhimurium [2] = test: Mutagenicity in Salmonella typhimurium TA100 at 1.25 mg/ml after 48 hrs by AMES MPF assay in absence of Sprague-Dawley rat liver microsomal S9 fraction relative to baseline; assay type: toxicity, organism-based; conditions: salmonella enterica subsp. enterica serovar typhimurium; in short: as §2
Salmonella typhimurium [3] = test: Mutagenicity in Salmonella typhimurium TA98 at 0.156 mg/ml after 48 hrs by AMES MPF assay in absence of Sprague-Dawley rat liver microsomal S9 fraction relative to baseline; assay type: toxicity, organism-based; conditions: salmonella enterica subsp. enterica serovar typhimurium; in short: as §2
Salmonella typhimurium [4] = test: Mutagenicity in Salmonella typhimurium TA100 at 0.156 mg/ml after 48 hrs by AMES MPF assay in presence of Sprague-Dawley rat liver microsomal S9 fraction relative to baseline; assay type: toxicity, organism-based; conditions: salmonella enterica subsp. enterica serovar typhimurium; in short: as §2
Salmonella typhimurium [5] = test: Mutagenicity in Salmonella typhimurium TA98 at 1.25 mg/ml after 48 hrs by AMES MPF assay in absence of Sprague-Dawley rat liver microsomal S9 fraction relative to baseline; assay type: toxicity, organism-based; conditions: salmonella enterica subsp. enterica serovar typhimurium; in short: as §2
Salmonella typhimurium [6] = test: Mutagenicity in Salmonella typhimurium TA98 at 0.156 mg/ml after 48 hrs by AMES MPF assay in presence of Sprague-Dawley rat liver microsomal S9 fraction relative to baseline; assay type: toxicity, organism-based; conditions: salmonella enterica subsp. enterica serovar typhimurium; in short: as §2
Salmonella typhimurium [7] = test: Mutagenicity in Salmonella typhimurium TA98 at 2.5 mg/ml after 48 hrs by AMES MPF assay in presence of Sprague-Dawley rat liver microsomal S9 fraction relative to baseline; assay type: toxicity, organism-based; conditions: salmonella enterica subsp. enterica serovar typhimurium; in short: as §2
Salmonella typhimurium [8] = test: Mutagenicity in Salmonella typhimurium TA100 at 1.25 mg/ml after 48 hrs by AMES MPF assay in presence of Sprague-Dawley rat liver microsomal S9 fraction relative to baseline; assay type: toxicity, organism-based; conditions: salmonella enterica subsp. enterica serovar typhimurium; in short: as §2
Salmonella typhimurium [9] = test: Mutagenicity in Salmonella typhimurium TA100 at 2.5 mg/ml after 48 hrs by AMES MPF assay in absence of Sprague-Dawley rat liver microsomal S9 fraction relative to baseline; assay type: toxicity, organism-based; conditions: salmonella enterica subsp. enterica serovar typhimurium; in short: as §2
Nakaseomyces glabratus = test: Antifungal activity against Candida glabrata clinical isolate after 48 hrs by broth microdilution assay; assay type: functional; in short: as §1
Salmonella typhimurium [10] = test: Mutagenicity in Salmonella typhimurium TA100 at 0.625 mg/ml after 48 hrs by AMES MPF assay in absence of Sprague-Dawley rat liver microsomal S9 fraction relative to baseline; assay type: toxicity, organism-based; conditions: salmonella enterica subsp. enterica serovar typhimurium; in short: as §2
A549 = test: Antiproliferative activity against human A549 cells after 24 hrs by XTT assay; assay type: functional, cell-based; conditions: A549, 24 h
In short: (§3)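 A549 cells in RPMI and NIH/3T3 cells in DMEM, each with fetal calf serum, antibiotics and 7.5% NaHCO₃, at 37 °C, 5% CO₂. Seeded at 20,000 cells/well, 24 h, then compounds added in medium at 500–3.9 doses (final DMSO <0.1%) for 24 h. XTT read after 3 h at 480 nm (ref 680 nm). IC₅₀ by non-linear regression; triplicates; cisplatin control.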

Aspergillus parasiticus = test: Antifungal activity against Aspergillus parasiticus NRRL 465 after 72 hrs by broth microdilution assay; assay type: functional; conditions: NRRL 465, 72 h
In short: (§4)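 Compounds dissolved in DMSO, diluted in sterile distilled water from 4 to 0.0039 mg/mL. Molds grown on PDA at 25 °C for 5 days, suspended in double-strength PDB at 10⁵ spores/mL. Incubated at 25 °C for 72 h; mycelial growth read under stereo microscope. MIC = lowest concentration inhibiting visible growth. Ketoconazole reference.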

Pichia kudriavzevii = test: Antifungal activity against Candida krusei NRLL Y 7179 after 48 hrs by broth microdilution assay; assay type: functional; conditions: NRLL Y 7179, 48 h; in short: as §1
Salmonella typhimurium [11] = test: Mutagenicity in Salmonella typhimurium TA100 at 0.3125 mg/ml after 48 hrs by AMES MPF assay in absence of Sprague-Dawley rat liver microsomal S9 fraction relative to baseline; assay type: toxicity, organism-based; conditions: salmonella enterica subsp. enterica serovar typhimurium; in short: as §2
[12] = Cytotoxicity against mouse NIH/3T3 cells after 24 hrs by XTT assay; assay type: cell-based; conditions: NIH3T3, 24 h; in short: as §3
Salmonella typhimurium [13] = test: Mutagenicity in Salmonella typhimurium TA98 at 1.25 mg/ml after 48 hrs by AMES MPF assay in presence of Sprague-Dawley rat liver microsomal S9 fraction relative to baseline; assay type: toxicity, organism-based; conditions: salmonella enterica subsp. enterica serovar typhimurium; in short: as §2
Candida albicans = test: Antifungal activity against Candida albicans ATCC 90028 after 48 hrs by broth microdilution assay; assay type: functional; conditions: ATCC 90028, 48 h; in short: as §1
Salmonella typhimurium [14] = test: Mutagenicity in Salmonella typhimurium TA98 at 0.625 mg/ml after 48 hrs by AMES MPF assay in absence of Sprague-Dawley rat liver microsomal S9 fraction relative to baseline; assay type: toxicity, organism-based; conditions: salmonella enterica subsp. enterica serovar typhimurium; in short: as §2
Candida parapsilosis = test: Antifungal activity against Candida parapsilosis NRLL Y 12696 after 48 hrs by broth microdilution assay; assay type: functional; conditions: Lodderomyces parapsilosis, NRLL Y 12696, 48 h; in short: as §1
Aspergillus niger = test: Antifungal activity against Aspergillus niger ATCC 1094 after 72 hrs by broth microdilution assay; assay type: functional; conditions: ATCC 1094, 72 h; in short: as §4
Candida tropicalis = test: Antifungal activity against Candida tropicalis NRLL Y 12968 after 48 hrs by broth microdilution assay; assay type: functional; conditions: NRLL Y 12968, 48 h; in short: as §1
Salmonella typhimurium [15] = test: Mutagenicity in Salmonella typhimurium TA98 at 2.5 mg/ml after 48 hrs by AMES MPF assay in absence of Sprague-Dawley rat liver microsomal S9 fraction relative to baseline; assay type: toxicity, organism-based; conditions: salmonella enterica subsp. enterica serovar typhimurium; in short: as §2
Salmonella typhimurium [16] = test: Mutagenicity in Salmonella typhimurium TA98 at 5 mg/ml after 48 hrs by AMES MPF assay in presence of Sprague-Dawley rat liver microsomal S9 fraction relative to baseline; assay type: toxicity, organism-based; conditions: salmonella enterica subsp. enterica serovar typhimurium; in short: as §2
Salmonella typhimurium [17] = test: Mutagenicity in Salmonella typhimurium TA98 at 0.625 mg/ml after 48 hrs by AMES MPF assay in presence of Sprague-Dawley rat liver microsomal S9 fraction relative to baseline; assay type: toxicity, organism-based; conditions: salmonella enterica subsp. enterica serovar typhimurium; in short: as §2
Salmonella typhimurium [18] = test: Mutagenicity in Salmonella typhimurium TA100 at 0.625 mg/ml after 48 hrs by AMES MPF assay in presence of Sprague-Dawley rat liver microsomal S9 fraction relative to baseline; assay type: toxicity, organism-based; conditions: salmonella enterica subsp. enterica serovar typhimurium; in short: as §2
Aspergillus flavus = test: Antifungal activity against Aspergillus flavus NRRL 980 after 72 hrs by broth microdilution assay; assay type: functional; conditions: NRRL 980, 72 h; in short: as §4
Salmonella typhimurium [19] = test: Mutagenicity in Salmonella typhimurium TA98 at 5 mg/ml after 48 hrs by AMES MPF assay in absence of Sprague-Dawley rat liver microsomal S9 fraction relative to baseline; assay type: toxicity, organism-based; conditions: salmonella enterica subsp. enterica serovar typhimurium; in short: as §2
Salmonella typhimurium [20] = test: Mutagenicity in Salmonella typhimurium TA100 at 2.5 mg/ml after 48 hrs by AMES MPF assay in presence of Sprague-Dawley rat liver microsomal S9 fraction relative to baseline; assay type: toxicity, organism-based; conditions: salmonella enterica subsp. enterica serovar typhimurium; in short: as §2
Salmonella typhimurium [21] = test: Mutagenicity in Salmonella typhimurium TA98 at 0.3125 mg/ml after 48 hrs by AMES MPF assay in absence of Sprague-Dawley rat liver microsomal S9 fraction relative to baseline; assay type: toxicity, organism-based; conditions: salmonella enterica subsp. enterica serovar typhimurium; in short: as §2
Salmonella typhimurium [22] = test: Mutagenicity in Salmonella typhimurium TA98 at 0.3125 mg/ml after 48 hrs by AMES MPF assay in presence of Sprague-Dawley rat liver microsomal S9 fraction relative to baseline; assay type: toxicity, organism-based; conditions: salmonella enterica subsp. enterica serovar typhimurium; in short: as §2
Salmonella typhimurium [23] = test: Mutagenicity in Salmonella typhimurium TA100 at 0.3125 mg/ml after 48 hrs by AMES MPF assay in presence of Sprague-Dawley rat liver microsomal S9 fraction relative to baseline; assay type: toxicity, organism-based; conditions: salmonella enterica subsp. enterica serovar typhimurium; in short: as §2
Fusarium solani = test: Antifungal activity against Fusarium solani NRRL 13414 after 72 hrs by broth microdilution assay; assay type: functional; conditions: NRRL 13414, 72 h; in short: as §4
Salmonella typhimurium [24] = test: Mutagenicity in Salmonella typhimurium TA100 at 5 mg/ml after 48 hrs by AMES MPF assay in absence of Sprague-Dawley rat liver microsomal S9 fraction relative to baseline; assay type: toxicity, organism-based; conditions: salmonella enterica subsp. enterica serovar typhimurium; in short: as §2
Salmonella typhimurium [25] = test: Mutagenicity in Salmonella typhimurium TA100 at 0.156 mg/ml after 48 hrs by AMES MPF assay in absence of Sprague-Dawley rat liver microsomal S9 fraction relative to baseline; assay type: toxicity, organism-based; conditions: salmonella enterica subsp. enterica serovar typhimurium; in short: as §2

MIC ([Candida] zeylanoides): 250 µg/mL (≈ 527 µM) | MIC (Nakaseomyces glabratus): 125 µg/mL (≈ 263 µM) | IC50 (A549): 125 µg/mL (≈ 263 µM) | MIC (Aspergillus parasiticus): 250 µg/mL (≈ 527 µM) | MIC (Pichia kudriavzevii): 250 µg/mL (≈ 527 µM) | MIC (Candida albicans): 250 µg/mL (≈ 527 µM) | MIC (Candida parapsilosis): 250 µg/mL (≈ 527 µM) | MIC (Aspergillus niger): 250 µg/mL (≈ 527 µM) | MIC (Candida tropicalis): 250 µg/mL (≈ 527 µM) | MIC (Aspergillus flavus): 125 µg/mL (≈ 263 µM) | MIC (Fusarium solani): 250 µg/mL (≈ 527 µM)
SMILES: Fc1ccc(C2CC(c3ccc(Cl)s3)=NN2c2nc(-c3ccc(Cl)cc3)cs2)cc1 (stereo unspecified)
fold change (FC) (Salmonella typhimurium [1]): 3.92 | fold change (FC) (Salmonella typhimurium [2]): 0.33 | fold change (FC) (Salmonella typhimurium [3]): 0 | fold change (FC) (Salmonella typhimurium [4]): 3.23 | fold change (FC) (Salmonella typhimurium [5]): 0.67 | fold change (FC) (Salmonella typhimurium [6]): 0.68 | fold change (FC) (Salmonella typhimurium [7]): 0.54 | fold change (FC) (Salmonella typhimurium [8]): 3.69 | fold change (FC) (Salmonella typhimurium [9]): 1 | fold change (FC) (Salmonella typhimurium [10]): 0.33 | fold change (FC) (Salmonella typhimurium [11]): 0.67 | IC50 [12]: > 500 µg/mL | fold change (FC) (Salmonella typhimurium [13]): 0.81 | fold change (FC) (Salmonella typhimurium [14]): 0 | fold change (FC) (Salmonella typhimurium [15]): 0.67 | fold change (FC) (Salmonella typhimurium [16]): 0.81 | fold change (FC) (Salmonella typhimurium [17]): 0.95 | fold change (FC) (Salmonella typhimurium [18]): 3.46 | fold change (FC) (Salmonella typhimurium [19]): 1 | fold change (FC) (Salmonella typhimurium [20]): 3 | fold change (FC) (Salmonella typhimurium [21]): 0 | fold change (FC) (Salmonella typhimurium [22]): 0.81 | fold change (FC) (Salmonella typhimurium [23]): 3.92 | fold change (FC) (Salmonella typhimurium [24]): 0.33 | fold change (FC) (Salmonella typhimurium [25]): 1.67
